Measured values of several laboratories.
Each line is one published result; the experiments were not run side by side.
Target: Glycogen synthase kinase-3 alpha (GSK3A, Homo sapiens, UniProt P49840)

SMILES | assay | setting | measurement | value
Nc1ncnc2occ(-c3ccc(NC(=O)Nc4cc(C(F)(F)F)ccc4F)cc3)c12 | enzyme activity, inhibitor | 20 µM | remaining activity | 17%
O=C(Nc1cnc(Oc2ccc(F)cc2)nc1)N1CCc2ncccc2[C@@H]1c1ccc(F)cc1 | cell-free assay, competition with immobilised ligand | 1 µM | remaining binding | 93%
C=CC(=O)Nc1cc(Nc2nccc(Nc3cc(Cl)c(F)cc3C(C)(C)O)n2)c(OC)cc1N1CC[C@@H](N(C)C)C1 | enzyme activity, inhibitor | 1 µM | inhibition | 0%
Cc1ccc(C(=O)NCc2ccsc2)cc1C#Cc1cn(C(C)C)c2ncnc(N)c12 | enzyme activity, inhibitor | 1 µM | activity vs control | 91%
Cn1cnc(Br)c1C1=CN(c2ncnc3[nH]cnc23)CCS1 | enzyme activity, inhibitor, radiometric | 2 µM | inhibition | 84.1%
c1ccc(CNc2nc(N3CCOc4ccccc43)nc3c2CCCC3)cc1 | target engagement in cells, inhibitor, chemoproteomics | 20 mM | inhibition | 0%
O=C1Cc2c([nH]c3ccc([N+](=O)[O-])cc23)-c2ccccc2N1 | cell-free assay | 0.5 µM | remaining signal | 0.971%
CS(=O)(=O)N1CCCC(NC(=O)[C@H](CCC2CCCCC2)NC(=O)c2ccc(CNC(=O)c3cnc4ccccn34)cc2)C1 (stereo partly drawn) | cell-free assay, competition with immobilised ligand | 0.1 µM | remaining binding | 100%
CCN(CC)CCNC(=O)c1c(C)[nH]c(/C=C2\C(=O)Nc3ccc(F)cc32)c1C | enzyme activity, inhibitor | 0.3 µM | inhibition | 2%
Cc1c(NC(=O)c2cc(C(N)=O)nc3cc(F)ccc23)c(C(F)(F)F)nn1Cc1ccc(C(C)(C)C)cc1 | cell-free assay, competition with immobilised ligand | 1 µM | remaining binding | 98%
O=S(=O)(Nc1cc(Sc2ncn[nH]2)c(O)c2ccccc12)c1ccc(-c2ccccc2)cc1 | enzyme activity, inhibitor | 1 µM | remaining activity | ≥ 75%
CCCS(=O)(=O)Nc1ccc(F)c(C(=O)c2c[nH]c3ncc(-c4ccc(Cl)cc4)cc23)c1F | enzyme activity, inhibitor | 1 µM | inhibition | < 10%
CC(C)(C)c1nc2c(s1)c1nc(N)ncc1c1ccc(NS(=O)(=O)c3c(F)cccc3F)c(F)c12 | enzyme activity, inhibitor, radiometric | 1 µM | remaining activity | 88%
CNC(=O)Nc1ccc2c(c1)CC[C@@]21OC(=O)N(CC(=O)N(Cc2ccc(F)cc2)[C@@H](C)C(F)(F)F)C1=O | cell-free assay, competition with immobilised ligand | 1 µM | remaining binding | 99%
Cc1ccc(NC(=O)c2ccc(CN3CCN(C)CC3)cc2)cc1Nc1nccc(-c2cccnc2)n1 | enzyme activity, inhibitor | 0.5 µM | activity vs control | 100%
O=C(Nc1cnn(-c2csc(C(=O)NC3COC3)c2)c1)Nc1ccccc1Cl | enzyme activity, inhibitor | 5 µM | remaining activity | 97.4%
C[C@@H]1CN(c2cc(-c3n[nH]c4ccc(OC5(C)CC5)cc34)ncn2)C[C@H](C)O1 | cell-free assay, competition with immobilised ligand | 0.1 µM | remaining binding | 100%
CN1CC(Oc2cnc(C#N)cc2-c2ccn3nc(NC(=O)C4CC4)cc3c2)C1 | enzyme activity, inhibitor | 1 µM | inhibition | -14%
